Screening results: PubChem, several laboratories
iPSC survival up: hiPSC single-cell survival enhancement. ATPlite luminescence; 100% = ROCK inhibitor wells, 0% = DMSO. 360,000 compounds, 0.044% hits. AID 602274. survival enhancement, % at 20 µM; in the data active = survival enhancement above about 18%;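 also: cells exposed to compounds for 16 hours before the ATP read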
T cruzi repl: blocks replication of Trypanosoma cruzi; T. cruzi beta-gal in NIH3T3, luminescence, 90 h; inhibition, % (concentration not given with the values); 300,000 compounds, 1.4% hits; AID 1885;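 active = mean inhibition across valid replicates above about 55%, limit read from the data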;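 also: signal also drops with host cell toxicity which is not excluded here; 0% = plate median of DMSO wells and 100% = zero luminescence signal; higher percent means less beta-gal luminescence so fewer parasites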
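assay system = mouse NIH/3T3 fibroblasts infected with β-gal-expressing T. cruzi Tulahuen C4 | input = 5,000 NIH/3T3 host cells per well | buffer or medium = DMEM plus 2% FBS | timing = 3 h host attachment, then at least 90 h co-culture | measured by = GalScreen luminescence, 60 min | evaluation = luminescence reflecting intracellular parasite burden, expressed as percent inhibition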
NR1D1 modulator: modulators of human Rev-erb alpha DNA binding | P20393 | Rev-erbα–FITC-DNA binding, fluorescence polarization, 90 min | activity, % at 10 µM | 370,000 compounds, 0.79% hits | AID 1259318;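 active = activity above about 14%, limit read from the data; passing the limit was not always enough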;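 also: 0% = DMSO wells with 35 nM protein and 100% = DMSO wells with 750 nM protein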
Target sequence (P20393 whole entry, looked up): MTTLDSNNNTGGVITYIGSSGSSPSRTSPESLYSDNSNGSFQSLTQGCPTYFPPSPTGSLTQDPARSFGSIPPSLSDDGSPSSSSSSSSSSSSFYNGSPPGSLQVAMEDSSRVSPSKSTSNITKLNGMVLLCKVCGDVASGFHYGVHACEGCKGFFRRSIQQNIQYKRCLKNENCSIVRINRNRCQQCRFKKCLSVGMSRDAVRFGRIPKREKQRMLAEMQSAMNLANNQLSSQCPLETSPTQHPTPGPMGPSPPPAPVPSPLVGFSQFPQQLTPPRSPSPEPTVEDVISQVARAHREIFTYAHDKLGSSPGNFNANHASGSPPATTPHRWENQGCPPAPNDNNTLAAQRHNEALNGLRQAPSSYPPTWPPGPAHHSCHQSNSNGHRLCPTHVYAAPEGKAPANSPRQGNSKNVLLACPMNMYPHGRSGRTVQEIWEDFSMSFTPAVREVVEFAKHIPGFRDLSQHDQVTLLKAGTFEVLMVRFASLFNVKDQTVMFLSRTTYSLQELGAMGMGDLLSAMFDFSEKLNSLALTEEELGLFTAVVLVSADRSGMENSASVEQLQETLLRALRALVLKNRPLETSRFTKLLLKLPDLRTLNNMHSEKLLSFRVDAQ
PG9 Ab binder: small molecules binding HIV-1 gp120 antibody PG9; TR-FRET gp120-PG9 antibody binding; 360,000 compounds, 0.43% hits; AID 624416; inhibition, % at 6.7 µM; in the data active = inhibition above about 8.5%
H9c2 TAG inh: triacylglycerol accumulation inhibition | H9c2 cells, Nile Red lipid (TAG) fluorescence; cells loaded with 200 µM oleic acid | inhibition, % at 12.5 µM | 230,000 compounds, 0.66% hits | AID 651582;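 active = pattern-corrected inhibition of lipid staining of at least 50% with the nuclear-stain viability signal not falling by more than 50%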;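 also: 0% = DMSO wells and 100% = triacsin C control wells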
MIN6 prolif: MIN6 beta-cell proliferation induction; MIN6 cells proliferation, ATPlite luminescence, 48 h; cells starved in 0.2% serum; 100% = growth in 10% serum; proliferation, % at 10 µM; 330,000 compounds, 0.29% hits; AID 2380;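 active = compounds whose signal lies at least 3.5 SD above the mean of all wells on their plate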;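 also: 0% = DMSO-treated cells in low-serum medium and 100% = 10% serum control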
PG9 binder conf: confirmation of small molecules binding HIV-1 gp120 antibody PG9; 1,500 compounds, 90% hits; shares compounds with PG9 Ab binder; TR-FRET PG9 antibody binding, biochemical; inhibition, % at 6.7 µM; in the data active = inhibition above about 9%
PGV04 Ab binding: PGV04 control antibody binding, counter-screen | shares compounds with PG9 Ab binder | TR-FRET PGV04 antibody-gp120 binding, biochemical | inhibition, % at 6.7 µM | 1,500 compounds, 95% hits | AID 651604; in the data active = inhibition above about 9.5%
PG9 bind DR: PG9 antibody binding, dose response; shares compounds with PG9 Ab binder; TR-FRET PG9 antibody-gp120 binding inhibition; IC50, µM; 95 tested, under 10 active; in the data active = IC50 below about 10 µM
PGV04 binding DR: counter-screen for PG9 binders: binding to control antibody PGV04. shares compounds with PG9 Ab binder. TR-FRET binding to control antibody PGV04. IC50, µM. 95 compounds, 20% hits. AID 651937
PG126 binding DR: binds control antibody PG126 in PG9 counter-screen | shares compounds with PG9 Ab binder | TR-FRET binding to antibody PG126, counterscreen | IC50, µM | 95 compounds, 20% hits | AID 651939
Rev-erbA confirm: Rev-erb alpha (human) modulation, hit confirmation | shares compounds with NR1D1 modulator | Rev-erb alpha FITC-DNA binding, fluorescence polarization, 90 min | activation, % at 25 µM | 3,000 compounds, 61% hits | AID 1259319;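 active = activation at or above a set limit, or at least 3 SD above the negative control mean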;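 also: 0% = 35 nM protein with DMSO and 100% = 750 nM protein high control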
RORg counter: affects RORgamma DNA binding in a Rev-erb alpha counter-screen; shares compounds with NR1D1 modulator; purified RORgamma protein-FITC-DNA binding, fluorescence polarization; IC50, µM; 910 compounds, 8% hits; AID 1259320;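 active = Compounds whose fitted half-maximal concentration for disrupting protein-DNA binding is below 10 micromolar; the record names Rev-erb in its text, so the target is in doubt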
The depositor's hits bear a star; i = inactive; · = not tested or not shown. This is a sample that favours compounds with a hit; in the whole collection about 2.9% have one here. Rule as the data show it, unless noted: active = IC50 below about 9 µM; inactive = the rest.

SMILES | iPSC survival up | T cruzi repl | NR1D1 modulator | PG9 Ab binder | H9c2 TAG inh | MIN6 prolif | PG9 binder conf | PGV04 Ab binding | Rev-erbA confirm | others
CN1C[C@@H]2[C@@H]3C(=O)N(Cc4ccccc4)C(=O)[C@@H]3[C@](C)(C1=O)N2C(=O)c1ccc(Cl)cc1 | -2 | · | -1 | 1 | -2 | -5 | · | · | ·
O=C(NCCc1ccc(Cl)cc1)C1CC(=O)N(CCc2ccccc2)C1 (stereo unspecified) | 0 | -8 | -2 | -1 | · | 2 | · | · | ·
CCc1nc(SCC(=O)NNC(=O)C(C)C)c2ccccc2n1 | 0 | -4 | 5 | 2 | 19 | 2 | · | · | ·
CCOCCCn1c(=S)[nH]c2cc(C(=O)NCCc3ccccc3)ccc2c1=O | 0 | -5 | 43* | 18* | · | 1 | 23* | 53* | 31* | RORg counter=i
O=C(C1=C(O)C(=O)N(CC2CCCO2)C1c1ccccc1F)c1ccco1 (stereo unspecified) | 1 | -7 | -2 | 9.8* | · | 0 | 16* | 20* | ·
CCOC(=O)c1cc2sccc2n1CC(=O)Nc1ccc(OC)cc1 | -3 | -14 | 7 | 12* | 7 | -3 | 16* | 31* | ·
Cc1cccc(C)c1NC(=O)CSc1nc(C)c(CC(=O)c2ccc(Br)cc2)c(C)c1C#N | 2 | 2 | 141* | 26* | · | -7 | 53* | 70* | 78*
COc1ccc(Oc2nc(-c3cccnc3)nc3ccccc23)cc1 | 0 | 33 | 5 | -3 | 8 | -2 | · | · | ·
CCCOc1ccc(C(=O)Nc2nc(C)c(Cc3ccc4c(c3)OCO4)s2)cc1 | -1 | 33 | 128* | 61* | 50 | -4 | 25* | 31* | 83* | RORg counter=>40
Cc1ccccc1NC(=O)c1sc(NC(=O)COc2ccccc2)c(C#N)c1C | -1 | -7 | 74* | 34* | · | 0 | 37* | 53* | 58* | RORg counter=>40
Cn1cc(-c2nc3ccccc3[nH]2)c2ccccc21 | -4 | -3 | 0 | -5 | -4 | -1 | · | · | ·
CCOc1ccc(OCCSc2nc3ccccc3c(=O)[nH]2)cc1 | -1 | 13 | 26* | 39* | · | -1 | 37* | 52* | 11
CCOC(=O)c1cccc2c(=O)c(C(=O)c3ccc(Cl)cc3)c(C(=O)OC)[nH]c12 | -2 | 0 | 50* | 21* | · | 2 | 11* | 19* | 37* | RORg counter=>40
O=C(CCc1ccccc1)Nc1ccc(NC(=O)c2ccco2)nc1 | -3 | 12 | -5 | 0 | 4 | 2 | · | · | ·
COc1ccc(Cn2c(-c3ccc(OC)cc3)nc3c(c(=O)c4ccccc4n3C)c2=O)cc1 | · | -14 | · | · | · | -1 | · | · | ·
COc1ccccc1CNC(=O)COC(=O)c1cccnc1SCC(=O)NCc1ccccc1OC | 1 | -6 | 47* | 19* | -10 | -1 | 29* | 43* | 31* | RORg counter=>40
Cc1ccc(C)c(Cn2c(=O)n(CCCC(=O)NCc3ccco3)c(=O)c3sccc32)c1 | -3 | -8 | 18* | 18* | 15 | -4 | 21* | 29* | 4
Cc1sc2ncnc(N3CCC(C(=O)Nc4ccc(C#N)cc4)CC3)c2c1C | 0 | 30 | 27* | 15* | 10 | 2 | 16* | 10* | 19* | PG9 bind DR=>67;PGV04 binding DR=8.4*;PG126 binding DR=8.7*
CO/N=C(\Cn1ncc(N2CCCC2)c(Cl)c1=O)c1ccc(Cl)cc1 | 1 | 9 | 0 | -1 | -28 | -1 | · | · | ·
O=C(NCC1CCCO1)c1cc(-c2ccccc2)nc2ccc(Br)cc12 (stereo unspecified) | 1 | 11 | 33* | 15* | · | 6 | 19* | 25* | 26*
N#Cc1c(N)nc2c3c(sc(=N)c2c1N)NC(=O)CC3c1ccccc1 (stereo unspecified) | -2 | -1 | 29* | 57* | 18 | -2 | 55* | 71* | 41* | RORg counter=>40
CCn1nc(C(=O)OCC(=O)Nc2nc(-c3ccc(OC)cc3)cs2)c2ccccc2c1=O | -1 | -4 | -2 | -1 | · | -3 | · | · | ·
CCOC(=O)C1CCN(C(=O)c2ccc(N(C)S(C)(=O)=O)cc2)CC1 | -2 | -7 | -4 | 0 | · | 0 | · | · | ·
Cc1nc2sc(C(=O)OCC(=O)N3c4ccccc4CC3C)c(C)c2c(=O)[nH]1 (stereo unspecified) | 1 | 0 | 20* | 9.9* | 7 | -3 | 21* | 26* | 14
CN(C)c1ccc(/C=C/C(=O)c2cc(Cl)ccc2O)cc1 | -1 | 3 | 10 | -4 | · | · | · | · | ·
SMILES | iPSC survival up | T cruzi repl | NR1D1 modulator | PG9 Ab binder | H9c2 TAG inh | MIN6 prolif | PG9 binder conf | PGV04 Ab binding | Rev-erbA confirm | others
Oc1ccc(-c2cnc3ccccc3n2)cc1 | -1 | -4 | 1 | 1 | 16 | 0 | · | · | ·
Cc1ccc(Cl)cc1-n1c(SCC(=O)NCCC2=CCCCC2)nc2n[nH]c(C)c2c1=N | 0 | 31 | 29* | 14* | · | -3 | 15* | 20* | 15
Cc1nc(SCc2nc3ccccc3[nH]2)c2oc3ccccc3c2n1 | 1 | 9 | -6 | -5 | 6 | -3 | · | · | ·
O=C(COC(=O)c1cccnc1SCC(=O)NCc1ccccc1)NCc1ccccc1 | 2 | -11 | 53* | 32* | 2 | -4 | 37* | 53* | 52* | RORg counter=>40
Cc1cc(/C=N/NC(=O)c2cccc(N(C)C)c2)c(C)n1-c1cc(C(=O)O)cc(C(=O)O)c1 | 3 | -3 | -4 | · | -5 | -2 | · | · | ·
O=C(CNC(=O)c1ccccc1F)N/N=C/c1cccnc1 | 0 | 0 | -6 | -1 | · | -2 | · | · | ·
CCOC(=O)/C(=N\O)C1=NC(C)(C)Cc2ccccc21 | -2 | -21 | 1 | -1 | -21 | 1 | · | · | ·
S=c1nc[nH]c2c1[nH]c1ccccc12 | 0 | -13 | -1 | 79* | 0 | -1 | 48* | 29* | · | PG9 bind DR=i;PGV04 binding DR=i;PG126 binding DR=i
CC(C)c1ccc(N(CC(=O)N2CCOCC2)S(C)(=O)=O)cc1 | 0 | -7 | 3 | 0 | -1 | 1 | · | · | ·
CCc1nc(SCC(=O)Nc2nnc(CC)s2)c2c(C)c(C)sc2n1 | -1 | 0 | 3 | 1 | · | -3 | · | · | ·
CC(=O)c1ccc(N(CC(=O)NC2CCCC2)C(=O)c2ccc(C)s2)cc1 | 0 | 12 | -5 | 0 | · | 0 | · | · | ·
O=C1C2C(c3ccccc3)C=CC(c3ccccc3)C2C(=O)N1CCO (stereo unspecified) | 3 | -2 | 2 | 1 | · | -2 | · | · | ·
